# Source: ChEMBL document CHEMBL1143102, “Synthesis, radiofluorination, and in vitro evaluation of pyrazolo[1,5-a]pyridine-based dopamine D4 receptor ligands: discovery of an inverse agonist radioligand for PET” (J Med Chem, 2008)
# Experiments:
# D(2) dopamine receptor [1] = biological target: T1, D(2) dopamine receptor (Homo sapiens, UniProt P14416); assay: Displacement of [3H]spiperone from cloned human dopamine D2L receptor expressed in CHO cells; assay type: cell-based
# D(2) dopamine receptor [2] = biological target: T1, D(2) dopamine receptor; assay: Displacement of [3H]spiperone from cloned human dopamine D2S receptor expressed in CHO cells; assay type: cell-based
# D(3) dopamine receptor = D(3) dopamine receptor (Homo sapiens, UniProt P35462); assay: Displacement of [3H]spiperone from cloned human dopamine D3 receptor expressed in CHO cells; assay type: cell-based
# Sequence of D(3) dopamine receptor (P35462 whole entry): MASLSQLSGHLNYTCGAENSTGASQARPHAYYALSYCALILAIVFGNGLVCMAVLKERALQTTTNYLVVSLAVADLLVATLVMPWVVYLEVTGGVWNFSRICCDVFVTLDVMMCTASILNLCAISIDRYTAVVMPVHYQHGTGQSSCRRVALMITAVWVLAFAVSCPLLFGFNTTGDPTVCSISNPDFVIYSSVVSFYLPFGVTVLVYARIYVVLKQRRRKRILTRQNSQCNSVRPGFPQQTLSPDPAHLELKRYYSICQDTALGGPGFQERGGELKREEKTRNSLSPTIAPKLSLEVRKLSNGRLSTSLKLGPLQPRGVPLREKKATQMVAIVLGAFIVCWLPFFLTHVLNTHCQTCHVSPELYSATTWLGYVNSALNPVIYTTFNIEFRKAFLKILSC
# [3] = Displacement of [3H]spiperone from cloned human dopamine D4.4 receptor expressed in CHO cells; assay type: cell-based
# D(1A) dopamine receptor = D(1A) dopamine receptor (Sus scrofa, UniProt P50130); assay: Displacement of [3H][…] from dopamine D1 receptor in pig striatal membrane; assay type: cell membranes, Striatum
# Sequence of D(1A) dopamine receptor (P50130 whole entry): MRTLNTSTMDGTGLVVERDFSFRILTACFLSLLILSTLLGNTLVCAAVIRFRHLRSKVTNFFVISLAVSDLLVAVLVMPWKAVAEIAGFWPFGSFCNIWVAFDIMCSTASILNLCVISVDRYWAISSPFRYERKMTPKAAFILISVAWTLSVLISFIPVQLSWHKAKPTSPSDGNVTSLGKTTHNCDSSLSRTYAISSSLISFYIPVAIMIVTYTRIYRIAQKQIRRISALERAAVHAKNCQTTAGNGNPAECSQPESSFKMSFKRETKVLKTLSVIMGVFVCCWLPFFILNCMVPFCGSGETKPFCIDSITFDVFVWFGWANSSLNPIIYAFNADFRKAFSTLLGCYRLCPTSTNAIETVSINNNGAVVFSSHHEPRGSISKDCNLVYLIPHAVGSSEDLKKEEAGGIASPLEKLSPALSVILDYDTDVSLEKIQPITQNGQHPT
# [4] = Displacement of [3H]8-OH-DPAT from 5HT1A receptor in pig cortical membranes; assay type: cell membranes, Sus scrofa
# In short: (§1)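 Competition binding on porcine cortical membranes. Radioligands, each at 0.5 nM final: [3H]8-OH-DPAT for 5-HT1A, [3H]ketanserin for 5-HT2, [3H]prazosin for α1.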
# [5] = biological target: 5-hydroxytryptamine receptor 2A (Sus scrofa, UniProt P50129); assay: Displacement of [3H]ketanserin from 5HT2 receptor in pig cortical membranes; assay type: cell membranes; in short: as §1
# Sequence of 5-hydroxytryptamine receptor 2A (P50129 whole entry): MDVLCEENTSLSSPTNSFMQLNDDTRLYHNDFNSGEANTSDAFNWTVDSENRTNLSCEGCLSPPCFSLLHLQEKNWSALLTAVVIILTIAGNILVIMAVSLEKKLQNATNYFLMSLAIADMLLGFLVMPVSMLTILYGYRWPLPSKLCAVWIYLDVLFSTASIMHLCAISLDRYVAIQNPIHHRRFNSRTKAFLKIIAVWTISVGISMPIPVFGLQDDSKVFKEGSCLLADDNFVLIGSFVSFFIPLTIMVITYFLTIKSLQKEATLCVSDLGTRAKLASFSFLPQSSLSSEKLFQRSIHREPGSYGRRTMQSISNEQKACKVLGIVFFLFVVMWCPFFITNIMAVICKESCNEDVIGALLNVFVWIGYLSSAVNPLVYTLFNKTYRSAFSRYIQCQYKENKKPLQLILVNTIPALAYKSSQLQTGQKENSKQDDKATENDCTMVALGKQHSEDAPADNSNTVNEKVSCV
# [6] = Displacement of [3H]prazosin from adrenergic alpha1 receptor in pig cortical membranes; assay type: cell membranes, Sus scrofa; in short: as §1
# Homo sapiens [7] = species: Homo sapiens; assay: Selectivity for human dopamine D4.4 receptor over human dopamine D2L receptor
# Homo sapiens [8] = species: Homo sapiens; assay: Selectivity for human dopamine D4.4 receptor over human dopamine D2S receptor
# Homo sapiens [9] = species: Homo sapiens; assay: Selectivity for human dopamine D4.4 receptor over human dopamine D3 receptor
# [10] = Agonist activity at rat dopamine D4.2 receptor expressed in CHO10001A cells assessed as incorporation of [3H]thymidine relative to quinpirole; assay type: functional
# [11] = biological target: T2, D(4) dopamine receptor (Rattus norvegicus) (UniProt P30729); assay: Displacement of 2-[4-(2-(2-[18F]fluoroethoxy)phenyl)piperazin-1-ylmethyl]pyrazolo[1,5-alpha]pyridine from dopamine D4 receptor in Sprague-Dawley rat brain
# T2 sequence (whole entry): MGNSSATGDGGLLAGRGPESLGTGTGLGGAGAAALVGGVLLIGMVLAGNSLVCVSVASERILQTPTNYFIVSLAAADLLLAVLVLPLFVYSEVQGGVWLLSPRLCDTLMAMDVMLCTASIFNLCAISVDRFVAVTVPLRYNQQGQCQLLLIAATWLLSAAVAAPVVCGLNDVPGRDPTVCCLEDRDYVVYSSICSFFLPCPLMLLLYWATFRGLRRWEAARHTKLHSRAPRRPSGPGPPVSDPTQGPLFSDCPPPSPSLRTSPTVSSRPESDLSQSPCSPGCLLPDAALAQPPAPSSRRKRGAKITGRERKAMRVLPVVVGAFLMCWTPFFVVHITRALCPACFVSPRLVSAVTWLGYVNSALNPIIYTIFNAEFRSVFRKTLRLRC
# In short: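 In vitro autoradiography on 20 µm coronal brain cryosections from female Sprague–Dawley rats. Sections are preincubated 2 × 5 min, then incubated 60 min at room temperature with 110 kBq/mL [18F] radioligand, ± competitor (1 µM). Buffer: Tris-HCl, NaCl, EDTA, MgCl2 pH 7.4, with 0.5 µM DTG and 0.1 µM pindolol. Sections are washed cold, imaged by real-time autoradiography, and ROI intensities (cpm/mm2) are defined by HE counterstaining.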
# [12] = Agonist activity at rat dopamine D4.2 receptor expressed in CHO10001A cells assessed as incorporation of [3H]thymidine; assay type: functional, cell-based
# [13] = Stability in human serum at 37 degC after 90 mins; assay type: ADME, cell-free; details: read-out: Stability
# In short: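 PBS-formulated 18F-labeled compound (20 µL, 250 MBq/mL) is added to 200 µL human serum and incubated at 37 °C for up to 90 min. The percentage of intact radioligand is reported.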
# [14] = Lipophilicity, log D at pH 7.4; assay type: physicochemical; details: buffer
# In short: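 Shake-flask partition of about 25 kBq 18F-labeled compound between 1-octanol and PBS pH 7.4, mixed 3 min at room temperature and centrifuged. Triplicate 100 µL samples of each phase are gamma-counted. log D7.4 = log(cpm octanol/cpm buffer), from 2–3 independent experiments in triplicate, mean ± SD.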
# T1 sequence (P14416 whole entry): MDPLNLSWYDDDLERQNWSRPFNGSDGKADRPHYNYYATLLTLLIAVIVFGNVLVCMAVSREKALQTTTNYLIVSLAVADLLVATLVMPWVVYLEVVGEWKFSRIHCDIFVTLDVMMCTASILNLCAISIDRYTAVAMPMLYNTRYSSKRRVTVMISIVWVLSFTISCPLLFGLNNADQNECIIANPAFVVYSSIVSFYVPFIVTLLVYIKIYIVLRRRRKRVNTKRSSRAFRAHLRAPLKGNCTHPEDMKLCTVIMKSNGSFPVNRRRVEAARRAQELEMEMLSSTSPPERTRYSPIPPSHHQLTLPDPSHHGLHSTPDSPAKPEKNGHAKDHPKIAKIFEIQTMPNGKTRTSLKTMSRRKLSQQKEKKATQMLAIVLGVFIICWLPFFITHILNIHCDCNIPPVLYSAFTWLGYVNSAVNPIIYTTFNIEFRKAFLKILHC
Ki (D(2) dopamine receptor [1]) [µM],Ki (D(2) dopamine receptor [2]) [µM],Ki (D(3) dopamine receptor) [µM],Ki (D(1A) dopamine receptor) [µM],Ki [4] [µM],Ki [5] [µM],Ki [6] [µM],Ratio Ki (Homo sapiens [7]),Ratio Ki (Homo sapiens [8]),Ratio Ki (Homo sapiens [9]),Activity [11] [%],EC50 [12] [µM],remaining at 1.5 h [13] [%],logD [14],Compound,Ki [3] [µM],Efficacy [10] [%]
0.88,0.55,0.93,18,0.36,4.4,0.24,–,–,–,–,–,–,–,Brc1cccc(N2CCN(Cc3cc4ccccn4n3)CC2)n1,0.0079,–
4.5,4.7,2.2,2.8,0.68,1.5,0.026,–,–,–,–,–,–,–,Oc1ccccc1N1CCN(Cc2cnn3ccccc23)CC1,0.044,–
–,–,–,–,1.7,–,0.27,1550,2860,2410,78,–,–,–,Clc1ccc(N2CCN(Cc3cc4ccccn4n3)CC2)cc1,0.0022,<3
0.15,0.18,0.32,2.5,0.12,2.9,0.0054,–,–,–,–,0.001,–,–,FCCOc1ccccc1N1CCN(Cc2cnn3ccccc23)CC1,0.0016,71
–,–,–,–,1.4,–,0.24,–,–,–,–,–,–,–,Clc1ccc(N2CCN(Cc3cnn4ccccc34)CC2)cc1 [FAUC 113],0.0058,26
–,–,–,–,–,–,–,–,–,–,–,–,> 98,1.98,[18F]c1cccc(N2CCN(Cc3cnn4ccccc34)CC2)n1,–,–
0.046,0.079,0.94,4.8,5.7,13,0.04,35,61,723,–,0.0008,–,–,FCCOc1ccccc1N1CCN(Cc2cc3ccccn3n2)CC1,0.0013,49
3.4,1.7,3.4,30,1.2,9.7,0.91,142,71,142,–,–,–,–,Fc1cccc(N2CCN(Cc3cc4ccccn4n3)CC2)n1,0.024,–
0.33,0.22,0.59,7.3,0.29,5.4,0.087,38,25,67,–,–,–,–,Fc1cccc(N2CCN(Cc3cnn4ccccc34)CC2)n1,0.0088,–
–,–,–,–,–,–,–,–,–,–,–,–,> 99,1.78,[18F]c1cccc(N2CCN(Cc3cc4ccccn4n3)CC2)n1,–,–
–,–,–,–,–,–,–,–,–,–,65,–,–,–,CCc1cc(Cl)c(OC)c(C(=O)NC[C@@H]2CCCN2CC)c1O,–,–
–,–,–,–,–,–,–,–,–,–,–,–,–,2.15,[18F]CCOc1ccccc1N1CCN(Cc2cnn3ccccc23)CC1,–,–
66,79,8.7,33,13,14,4.5,2360,2820,311,–,0.018,–,–,FCCOc1ccc(N2CCN(Cc3cnn4ccccc34)CC2)cc1,0.028,-41
0.21,0.15,0.41,3.9,0.12,1.2,0.021,–,–,–,–,–,–,–,Brc1cccc(N2CCN(Cc3cnn4ccccc34)CC2)n1,0.0026,–
6.1,87,3.4,9.9,12,24.7,0.082,–,–,–,–,–,–,–,Oc1ccc(N2CCN(Cc3cnn4ccccc34)CC2)cc1,0.02,–
–,–,–,–,–,–,–,–,–,–,–,–,> 99,1.99,[18F]CCOc1ccc(N2CCN(Cc3cc4ccccn4n3)CC2)cc1,–,–
30,50,15,29,1.4,5.5,4.1,2310,3850,1150,–,0.0091,–,–,FCCOc1ccc(N2CCN(Cc3cc4ccccn4n3)CC2)cc1,0.013,-37
–,–,–,–,–,–,–,–,–,–,–,–,> 96,2.12,[18F]CCOc1ccc(N2CCN(Cc3cnn4ccccc34)CC2)cc1,–,–

Compound,Ki (D(2) dopamine receptor [1]) [µM],Ki (D(2) dopamine receptor [2]) [µM],Ki (D(3) dopamine receptor) [µM],Ki (D(1A) dopamine receptor) [µM],Ki [4] [µM],Ki [5] [µM],Ki [6] [µM],Ratio Ki (Homo sapiens [7]),Ratio Ki (Homo sapiens [8]),Ratio Ki (Homo sapiens [9]),Activity [11] [%],EC50 [12] [µM],remaining at 1.5 h [13] [%],logD [14],Ki [3] [µM],Efficacy [10] [%]
CCCN1CCC[C@@H]2Cc3n[nH]cc3C[C@H]21 [QUINPIROLE],–,–,–,–,–,–,–,–,–,–,–,0.0071,–,–,–,–
